From ChEMBL document CHEMBL4382276, “New in Vitro Assay Measuring Direct Interaction of Nonsense Suppressors with the Eukaryotic Protein Synthesis Machinery” (ACS Med Chem Lett, 2018)
Activity calls are given as the source filed them. The calls are words filed in the database; no cut-off is given here.

Tests used:
[1] = Induction of read through activity at cricket paralysis virus-internal ribosome entry site premature termination codon UGA assessed as increase in octapeptide formation from FKVRQ-tRNAGln measured after 20 mins in presence of Typ-tRNA, Leu-tRNA and [35S]-Met-tRNA by co-sedimentation assay
[2] = at cricket paralysis virus-internal ribosome entry site codon UGG assessed as from FKVRQ-tRNAGln at EC50 to 2 times EC50 measured after 20 mins in presence of Typ-tRNA, Leu-tRNA and [35S]-Met-tRNA by co-sedimentation assay
[3] = system: Cricket paralysis virus; assay: Induction of read through activity at cricket paralysis virus-internal ribosome entry site premature termination codon UGA assessed as ratio of plateau octapeptide to FKVRQ-tRNAGln measured after 20 mins in presence of Typ-tRNA, Leu-tRNA and [35S]-Met-tRNA by co-sedimentation assay
[4] = Induction of [35S]Met-tRNA (unknown origin) precipitable particle formation at 30 uM measured after 20 mins
[5] = Induction of 80S ribosome-internal ribosome entry site (unknown origin) precipitable particle formation at 30 uM measured after 20 mins
[6] = system: Cricket paralysis virus; assay: Inhibition of read through activity at cricket paralysis virus-internal ribosome entry site premature termination codon UGA assessed as decrease in octapeptide formation from FKVRQ-tRNAGln at 600 uM measured after 20 mins in presence of Typ-tRNA, Leu-tRNA and [35S]-Met-tRNA by co-sedimentation assay
[7] = Inhibition of read through activity at cricket paralysis virus-internal ribosome entry site codon UGG assessed as decrease in octapeptide formation from FKVRQ-tRNAGln at 600 uM measured after 20 mins in presence of Typ-tRNA, Leu-tRNA and [35S]-Met-tRNA by co-sedimentation assay
[8] = Induction of read through activity at cricket paralysis virus-internal ribosome entry site codon UGA assessed as increase in octapeptide formation from FKVRQ-tRNAGln at 30 to 600 uM measured after 20 mins in presence of Typ-tRNA, Leu-tRNA and [35S]-Met-tRNA by co-sedimentation assay
[9] = system: Cricket paralysis virus; assay: Induction of read through activity at cricket paralysis virus-internal ribosome entry site codon UGG assessed as rate constant for octapeptide formation from FKVRQ-tRNAGln at 5 uM preincubated for 30 secs in presence of Typ-tRNA followed by Leu-tRNA and [35S]-Met-tRNA addition by co-sedimentation assay
How it was run: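 POST5 complex (0.02 μM) mixed with Trp-tRNATrp, Leu-tRNALeu and [35S]-Met-tRNAMet (0.08 μM each), eEF1A (0.08 μM), eEF2 (1.0 μM), eRF1 (0.010 μM) and eRF3 (0.020 μM), with or without NonSup. Incubation at 37 °C in Tris-HCl pH 7.5 buffer for 30 s to 20 min. Quench with 0.5 M MES pH 6.0 at 0 °C, ultracentrifuge through 1.1 M sucrose, and count ribosome-cosedimenting [35S] octapeptidyl-tRNA.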

[10] = system: Cricket paralysis virus; assay: Induction of read through activity at cricket paralysis virus-internal ribosome entry site premature termination codon UGA assessed as eEF2-induced 80S-Stop-IRES-PRE6 formation from 80S-Stop-IRES-POST5 at 1 to 10 uM by FRET assay
[11] = Induction of read through activity at cricket paralysis virus-internal ribosome entry site codon UGG assessed as eEF2-induced 80S-Trp-IRES-PRE6 formation from 80S-Trp-IRES-POST5 by FRET assay
[12] = system: Cricket paralysis virus; assay: Induction of read through activity at cricket paralysis virus-internal ribosome entry site codon UGG assessed as rate constant for octapeptide formation from FKVRQ-tRNAGln at 500 uM preincubated for 30 secs in presence of Typ-tRNA followed by Leu-tRNA and [35S]-Met-tRNA addition by co-sedimentation assay
How it was run: (§1)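 Time course with the same components: POST5 complex 0.02 μM, aminoacyl-tRNAs 0.08 μM each, eEF1A, eEF2, eRF1 0.010 μM, eRF3 0.020 μM, Buffer 4, 37 °C. Aliquots taken from 30 s to 20 min and MES-quenched. Octapeptide measured by ribosome cosedimentation or by base release and thin layer electrophoresis. Rate constants derived from the time courses.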

[13] = system: Cricket paralysis virus; assay: Induction of read through activity at cricket paralysis virus-internal ribosome entry site premature termination codon UGA assessed as rate constant for octapeptide formation from FKVRQ-tRNAGln at 500 uM preincubated for 30 secs in presence of Typ-tRNA followed by Leu-tRNA and [35S]-Met-tRNA addition by co-sedimentation assay; how it was run: as §1

SMILES	EC50 [1]	Activity [2]	Ratio [3]	also measured
NCCC[C@H](N)CC(=O)NCCC[C@H](N)CC(=O)NCCC[C@H](N)CC(=O)NCCC[C@H](N)CC(=O)N[C@@H]1[C@H](O)[C@@H](OC(N)=O)[C@@H](CO)O[C@H]1NC1=N[C@@H]2C(=O)NC[C@@H](O)[C@H]2N1	0.4 to 4 µM	Not Active	0.1 to 0.3	
COc1cccc2c1C(=O)c1c(O)c3c(c(O)c1C2=O)C[C@@](O)(C(=O)CO)C[C@@H]3O[C@H]1C[C@H](N)[C@H](O)[C@H](C)O1 [DOXORUBICIN]		Not Active	0.1 to 0.3	Activity [4]: Active; Activity [5]: Active
N=C1NC(=O)/C(=C/c2ccc(-c3ccccc3[N+](=O)[O-])o2)S1	170 to 350 µM	Not Active	0.1 to 0.16	
CN(CC(=O)O)NC(=O)C[C@H](N)C[C@@H](O)CN [NEGAMYCIN]		Not Active	0.1 to 0.3	
C[C@H](N)[C@H]1O[C@@H](O[C@@H]2[C@@H](O)[C@H](N)C[C@H](N)[C@H]2O[C@H]2O[C@H]([C@@H](C)O)[C@@H](O)[C@H](O)[C@H]2N)[C@H](O)[C@@H]1O	0.4 to 4 µM	Not Active	0.1 to 0.3	
C[C@@H](O)[C@H]1O[C@H](O[C@H]2[C@H](O[C@@H]3O[C@H](CN)[C@@H](O)[C@H]3O)[C@@H](O)[C@H](NC(=O)[C@@H](O)CCN)C[C@@H]2N)[C@H](N)[C@@H](O)[C@@H]1O	0.4 to 4 µM	Not Active	0.1 to 0.3	
C/C=C(\C)C(=O)O[C@H]1[C@H](OC(C)=O)[C@]2(CO)[C@H](O)C[C@@H]3C(=CC[C@H]4[C@H]3CC[C@@H]3[C@@H]4CC[C@H](O[C@@H]4O[C@H](C(=O)O)[C@@H](O[C@@H]5O[C@H](CO)[C@@H](O)[C@H](O)[C@H]5O)[C@H](O)[C@H]4O[C@@H]4O[C@H](CO)[C@@H](O)[C@H](O)[C@H]4O)[C@]3(C)CO)[C@@H]2CC1(C)C				inhibition [6]: Active; inhibition (INH) [7]: Active; Activity [8]: Not Active
NCCC[C@H](N)CC(=O)NCCC[C@H](N)CC(=O)NCCC[C@H](N)CC(=O)N[C@@H]1[C@H](O)[C@@H](OC(N)=O)[C@@H](CO)O[C@H]1NC1=N[C@@H]2C(=O)NC[C@@H](O)[C@H]2N1	0.4 to 4 µM	Not Active	0.1 to 0.3	
NCCC[C@H](N)CC(=O)N[C@@H]1[C@H](O)[C@@H](OC(N)=O)[C@@H](CO)O[C@H]1NC1=N[C@@H]2C(=O)NC[C@@H](O)[C@H]2N1	0.4 to 4 µM	Not Active	0.1 to 0.3	
CN[C@@H]1[C@@H](O)[C@@H](O[C@@H]2[C@@H](O)[C@H](O[C@H]3O[C@H]([C@H](C)O)[C@@H](O)[C@H](O)[C@H]3N)[C@@H](N)C[C@H]2N)OC[C@]1(C)O	0.98 µM	Not Active	0.1 to 0.3	K [9]: 1 to 1.6 min⁻¹; Activity [10]: Active; Activity [11]: Not Active
CC[C@H]1OC(=O)C[C@@H](O)[C@H](C)[C@@H](O[C@@H]2O[C@H](C)[C@@H](O[C@H]3C[C@@](C)(O)[C@@H](O)[C@H](C)O3)[C@H](N(C)C)[C@H]2O)[C@@H](CC=O)C[C@@H](C)C(=O)/C=C/C(C)=C/[C@@H]1CO[C@@H]1O[C@H](C)[C@@H](O)[C@@H](OC)[C@H]1OC [TYLOSIN]				Activity [8]: Not Active
O=C(O)c1cccc(-c2noc(-c3ccccc3F)n2)c1 [ATALUREN]	170 to 350 µM	Not Active	0.1 to 0.16	K [12]: 1 to 1.6 min⁻¹; K [13]: 0.14 min⁻¹
NCCC[C@H](N)CC(=O)NCCC[C@H](N)CC(=O)N[C@@H]1[C@H](O)[C@@H](OC(N)=O)[C@@H](CO)O[C@H]1NC1=N[C@@H]2C(=O)NC[C@@H](O)[C@H]2N1 [STREPTOTHRICIN E]	0.4 to 4 µM	Not Active	0.1 to 0.3	
NCCC[C@H](N)CC(=O)NCCC[C@H](N)CC(=O)NCCC[C@H](N)CC(=O)NCCC[C@H](N)CC(=O)NCCC[C@H](N)CC(=O)NCCC[C@H](N)CC(=O)N[C@@H]1[C@H](O)[C@@H](OC(N)=O)[C@@H](CO)O[C@H]1NC1=N[C@@H]2C(=O)NC[C@@H](O)[C@H]2N1	0.4 to 4 µM	Not Active	0.1 to 0.3	
NCCC[C@H](N)CC(=O)NCCC[C@H](N)CC(=O)NCCC[C@H](N)CC(=O)NCCC[C@H](N)CC(=O)NCCC[C@H](N)CC(=O)NCCC[C@H](N)CC(=O)NCCC[C@H](N)CC(=O)N[C@@H]1[C@H](O)[C@@H](OC(N)=O)[C@@H](CO)O[C@H]1NC1=N[C@@H]2C(=O)NC[C@@H](O)[C@H]2N1	0.4 to 4 µM	Not Active	0.1 to 0.3	
CC[C@H]1OC(=O)[C@H](C)[C@@H](O[C@H]2C[C@@](C)(OC)[C@@H](O)[C@H](C)O2)[C@H](C)[C@@H](O[C@@H]2O[C@H](C)C[C@H](N(C)C)[C@H]2O)[C@](C)(O)C[C@@H](C)CN(C)[C@H](C)[C@@H](O)[C@]1(C)O [AZITHROMYCIN]				Activity [8]: Not Active
CCOCCCNC(=O)N1CCN(Cc2ccc3c(c2)OCO3)CC1				Activity [8]: Not Active
COc1cccc(-n2c(SCC(=O)Nc3ccc(F)cc3)nnc2-c2ccccn2)c1	170 to 350 µM	Not Active	0.1 to 0.16	
CN[C@@H]1[C@@H](O)[C@@H](O[C@@H]2[C@@H](O)[C@H](O[C@H]3O[C@H](CN)[C@@H](O)[C@H](O)[C@H]3O)[C@@H](N)C[C@H]2N)OC[C@]1(C)O [BETAMICIN]	0.4 to 4 µM	Not Active	0.1 to 0.3	
NCCC[C@H](N)CC(=O)NCCC[C@H](N)CC(=O)NCCC[C@H](N)CC(=O)NCCC[C@H](N)CC(=O)NCCC[C@H](N)CC(=O)N[C@@H]1[C@H](O)[C@@H](OC(N)=O)[C@@H](CO)O[C@H]1NC1=N[C@@H]2C(=O)NC[C@@H](O)[C@H]2N1	0.4 to 4 µM	Not Active	0.1 to 0.3	
CN[C@@H]1[C@@H](O)[C@@H](O[C@@H]2[C@@H](O)[C@H](O[C@H]3O[C@H](CO)[C@@H](O)[C@H](O)[C@H]3N)[C@@H](N)C[C@H]2N)OC[C@]1(C)O	0.4 to 4 µM	Not Active	0.1 to 0.3	
